Experiment [1] has as its system Aspergillus niger. The experiment in a line: Antifungal activity against Aspergillus niger assessed as macroscopically visible colonies after 48 and 72 hrs by standard agar dilution method. The experiment is classed as functional. A digest of the protocol: (§1)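 MIC by standard agar method. Tested against Candida albicans, Fusarium oxysporum, Aspergillus flavus, Aspergillus niger and Cryptococcus neoformans. Dimethyl sulfoxide served as solvent control, and miconazole and fluconazole served as reference standards.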
On the technique in general: In agar dilution the substance is mixed into plates at graded concentrations.

Experiment [2] deals with Candida albicans. Nature of the experiment: Antifungal activity against Candida albicans assessed as macroscopically visible colonies after 48 and 72 hrs by standard agar dilution method. The experiment is classed as functional. An outline of the steps: as §1
The next experiment concerns Aspergillus flavus. Nature of the experiment: Antifungal activity against Aspergillus flavus assessed as macroscopically visible colonies after 48 and 72 hrs by standard agar dilution method. The experiment is classed as functional. An outline of the steps: as §1
Experiment [3] relates to Cryptococcus neoformans. The experiment in a line: Antifungal activity against Cryptococcus neoformans assessed as appearance of macroscopically visible colonies after 48 and 72 hrs by standard agar dilution method. The experiment is classed as functional. A digest of the protocol:
as §1

In the next experiment the test system is Fusarium oxysporum. Nature of the experiment: Antifungal activity against Fusarium oxysporum assessed as macroscopically visible colonies after 48 and 72 hrs by standard agar dilution method. The experiment is classed as functional. A digest of the protocol: as §1
Experiment [4] deals with Cryptococcus neoformans. The experiment in a line: Antifungal activity against Cryptococcus neoformans assessed as appearance of macroscopically visible colonies upto 200 ug/ml after 48 and 72 hrs by standard agar dilution method. Format: functional, organism-based. An outline of the steps: as §1
Experiment [5] concerns Candida albicans. The experiment in a line: Antifungal activity against Candida albicans assessed as macroscopically visible colonies upto 200 ug/ml after 48 and 72 hrs by standard agar dilution method. The experiment is classed as functional, organism-based. A digest of the protocol: as §1
The test system of experiment [6] is Aspergillus niger. Nature of the experiment: Antifungal activity against Aspergillus niger assessed as macroscopically visible colonies upto 200 ug/ml after 48 and 72 hrs by standard agar dilution method. The experiment is classed as functional, organism-based. A digest of the protocol:
as §1

From ChEMBL document CHEMBL1641426, “Microwave assisted one pot synthesis of some novel 2,5-disubstituted 1,3,4-oxadiazoles as antifungal agents” (2011) come the findings set out here.

Values after ≈ are worked out from the molar mass of the structure shown. Active and inactive are the calls of the source. The rule behind the calls is not given here.

Broadly, the MIC is the least concentration at which growth counts as inhibited.

Turning to `COc1cccc(-c2nnc(-c3cn(C4CCN(C)CC4)nn3)o2)c1`, the MIC with Aspergillus niger [1] is 70 µg/mL (≈ 206 µM); in the experiment with Candida albicans [2], 60 µg/mL (≈ 176 µM); in the experiment with Aspergillus flavus, 50 µg/mL (≈ 147 µM); in the experiment with Cryptococcus neoformans [3], 80 µg/mL (≈ 235 µM); with Fusarium oxysporum, 65 µg/mL (≈ 191 µM).

`CS(=O)(=O)N1CCC(n2cc(-c3nnc(-c4cccc(O)c4)o3)nn2)CC1`: the MIC in the experiment with Aspergillus niger [1] was 15 µg/mL (≈ 38.4 µM); with Candida albicans [2], 30 µg/mL (≈ 76.8 µM); with Aspergillus flavus, 15 µg/mL (≈ 38.4 µM); with Cryptococcus neoformans [3], 100 µg/mL (≈ 256 µM); in the experiment with Fusarium oxysporum, 25 µg/mL (≈ 64 µM).

In the case of `Cc1cccc(-c2nnc(-c3cn(C4CCN(C(=O)c5ccccc5)CC4)nn3)o2)c1`, the outcome in the experiment with Cryptococcus neoformans [4], in the experiment on Candida albicans [5] and in the experiment on Aspergillus niger [6] was inactive. Also, the MIC is 150 µg/mL (≈ 362 µM) with Aspergillus flavus and 100 µg/mL (≈ 241 µM) in the experiment on Fusarium oxysporum.

Take `c1ccc(-c2nnc(-c3cn(C4CCNCC4)nn3)o2)cc1`: the MIC with Aspergillus niger [1] came out at 125 µg/mL (≈ 422 µM); in the experiment on Candida albicans [2], 80 µg/mL (≈ 270 µM); in the experiment on Aspergillus flavus it was 90 µg/mL (≈ 304 µM); with Cryptococcus neoformans [3], 150 µg/mL (≈ 506 µM); in the experiment with Fusarium oxysporum, 85 µg/mL (≈ 287 µM).

`Clc1ccc(COC(Cn2ccnc2)c2ccc(Cl)cc2Cl)c(Cl)c1` (stereo not given) [MICONAZOLE]: the MIC in the experiment on Aspergillus niger [1] came out at 12.5 µg/mL (≈ 30 µM); in the experiment on Candida albicans [2], 25 µg/mL (≈ 60.1 µM); in the experiment on Aspergillus flavus it was 12.5 µg/mL (≈ 30 µM); in the experiment with Cryptococcus neoformans [3], 25 µg/mL (≈ 60.1 µM); in the experiment on Fusarium oxysporum, 25 µg/mL (≈ 60.1 µM).

`CS(=O)(=O)N1CCC(n2cc(-c3nnc(-c4cccc(Cl)c4)o3)nn2)CC1`: the MIC with Aspergillus niger [1] stood at 20 µg/mL (≈ 48.9 µM); in the experiment with Candida albicans [2] it was 25 µg/mL (≈ 61.1 µM); in the experiment on Aspergillus flavus, 15 µg/mL (≈ 36.7 µM); in the experiment with Cryptococcus neoformans [3], 50 µg/mL (≈ 122 µM); with Fusarium oxysporum, 25 µg/mL (≈ 61.1 µM).

Turning to `O=C(c1ccc(Cl)cc1)N1CCC(n2cc(-c3nnc(-c4ccccc4)o3)nn2)CC1`, the MIC was determined as 100 µg/mL (≈ 230 µM) in the experiment with Aspergillus niger [1], 150 µg/mL (≈ 345 µM) in the experiment with Candida albicans [2], 90 µg/mL (≈ 207 µM) in the experiment with Aspergillus flavus and 90 µg/mL (≈ 207 µM) in the experiment with Fusarium oxysporum. In addition, the result in the experiment with Cryptococcus neoformans [4] was inactive.

Take `CN1CCC(n2cc(-c3nnc(-c4cccc(O)c4)o3)nn2)CC1`: the MIC with Aspergillus niger [1] was 35 µg/mL (≈ 107 µM); in the experiment with Candida albicans [2] it was 40 µg/mL (≈ 123 µM); with Aspergillus flavus, 25 µg/mL (≈ 76.6 µM); with Fusarium oxysporum, 35 µg/mL (≈ 107 µM). Besides, in the experiment with Cryptococcus neoformans [4], the outcome was inactive.

Consider `CS(=O)(=O)N1CCC(n2cc(-c3nnc(-c4ccccc4)o3)nn2)CC1`, for which the MIC came to 40 µg/mL (≈ 107 µM) in the experiment on Aspergillus niger [1]; 35 µg/mL (≈ 93.5 µM) in the experiment with Candida albicans [2]; 45 µg/mL (≈ 120 µM) with Aspergillus flavus; 55 µg/mL (≈ 147 µM) in the experiment with Cryptococcus neoformans [3]; 40 µg/mL (≈ 107 µM) with Fusarium oxysporum.

For the molecule `CC(C)(C)OC(=O)N1CCC(n2cc(-c3nnc(-c4ccccc4)o3)nn2)CC1`, the MIC with Aspergillus niger [1] amounted to 150 µg/mL (≈ 378 µM); in the experiment on Candida albicans [2] it was 100 µg/mL (≈ 252 µM); in the experiment with Aspergillus flavus, 100 µg/mL (≈ 252 µM); with Fusarium oxysporum, 125 µg/mL (≈ 315 µM). Also, the outcome with Cryptococcus neoformans [4] was inactive.

Consider `CN1CCC(n2cc(-c3nnc(-c4ccccc4)o3)nn2)CC1`, for which the MIC amounted to 80 µg/mL (≈ 258 µM) with Aspergillus niger [1]; 70 µg/mL (≈ 226 µM) with Candida albicans [2]; 60 µg/mL (≈ 193 µM) in the experiment with Aspergillus flavus; 90 µg/mL (≈ 290 µM) in the experiment on Cryptococcus neoformans [3]; 70 µg/mL (≈ 226 µM) in the experiment with Fusarium oxysporum.

Take `CC(=O)N1CCC(n2cc(-c3nnc(-c4cccc(Cl)c4)o3)nn2)CC1`: the MIC in the experiment on Aspergillus niger [1] was 25 µg/mL (≈ 67.1 µM); in the experiment with Candida albicans [2], 35 µg/mL (≈ 93.9 µM); in the experiment on Aspergillus flavus, 20 µg/mL (≈ 53.6 µM); in the experiment with Fusarium oxysporum, 30 µg/mL (≈ 80.5 µM). Besides, the outcome in the experiment on Cryptococcus neoformans [4] was inactive.

Consider `O=C(c1ccccc1)N1CCC(n2cc(-c3nnc(-c4ccccc4)o3)nn2)CC1`, for which the MIC with Aspergillus niger [1] came to 175 µg/mL (≈ 437 µM); with Aspergillus flavus, 150 µg/mL (≈ 375 µM); in the experiment on Fusarium oxysporum, 100 µg/mL (≈ 250 µM). The outcome in the experiment on Cryptococcus neoformans [4] and with Candida albicans [5] was inactive.

Take `CN1CCC(n2cc(-c3nnc(-c4cccc(Cl)c4)o3)nn2)CC1`: the MIC in the experiment with Aspergillus niger [1] worked out at 45 µg/mL (≈ 131 µM); with Candida albicans [2] it was 55 µg/mL (≈ 160 µM); in the experiment on Aspergillus flavus, 40 µg/mL (≈ 116 µM); with Cryptococcus neoformans [3] it was 150 µg/mL (≈ 435 µM); with Fusarium oxysporum, 50 µg/mL (≈ 145 µM).

As to `CCN1CCC(n2cc(-c3nnc(-c4cccc(OC)c4)o3)nn2)CC1`, the MIC in the experiment with Aspergillus niger [1] came to 75 µg/mL (≈ 212 µM); with Candida albicans [2] it was 50 µg/mL (≈ 141 µM); in the experiment on Aspergillus flavus it was 50 µg/mL (≈ 141 µM); with Cryptococcus neoformans [3], 100 µg/mL (≈ 282 µM); in the experiment with Fusarium oxysporum it was 60 µg/mL (≈ 169 µM).

In the case of `CS(=O)(=O)N1CCC(n2cc(-c3nnc(-c4cccc([N+](=O)[O-])c4)o3)nn2)CC1`, the MIC in the experiment with Aspergillus niger [1] amounted to 70 µg/mL (≈ 167 µM); in the experiment with Candida albicans [2], 40 µg/mL (≈ 95.4 µM); in the experiment on Aspergillus flavus, 50 µg/mL (≈ 119 µM); in the experiment with Cryptococcus neoformans [3], 90 µg/mL (≈ 215 µM); in the experiment on Fusarium oxysporum, 55 µg/mL (≈ 131 µM).

Turning to `CC(=O)N1CCC(n2cc(-c3nnc(-c4cccc(C)c4)o3)nn2)CC1`, the MIC was 40 µg/mL (≈ 114 µM) with Aspergillus niger [1], 45 µg/mL (≈ 128 µM) with Candida albicans [2], 35 µg/mL (≈ 99.3 µM) with Aspergillus flavus and 40 µg/mL (≈ 114 µM) in the experiment on Fusarium oxysporum. The outcome in the experiment with Cryptococcus neoformans [4] was inactive.

For the molecule `CCN1CCC(n2cc(-c3nnc(-c4cccc(O)c4)o3)nn2)CC1`, the MIC was found to be 20 µg/mL (≈ 58.8 µM) with Aspergillus niger [1]; 35 µg/mL (≈ 103 µM) in the experiment with Candida albicans [2]; 20 µg/mL (≈ 58.8 µM) with Aspergillus flavus; 60 µg/mL (≈ 176 µM) in the experiment on Cryptococcus neoformans [3]; 35 µg/mL (≈ 103 µM) in the experiment on Fusarium oxysporum.

For the molecule `CCN1CCC(n2cc(-c3nnc(-c4ccccc4)o3)nn2)CC1`, the MIC amounted to 80 µg/mL (≈ 247 µM) in the experiment with Aspergillus niger [1]; 55 µg/mL (≈ 170 µM) in the experiment with Candida albicans [2]; 60 µg/mL (≈ 185 µM) in the experiment with Aspergillus flavus; 80 µg/mL (≈ 247 µM) in the experiment with Cryptococcus neoformans [3]; 50 µg/mL (≈ 154 µM) in the experiment on Fusarium oxysporum.

Turning to `OC(Cn1cncn1)(Cn1cncn1)c1ccc(F)cc1F` [FLUCONAZOLE], the MIC with Aspergillus niger [1] was 10 µg/mL (≈ 32.7 µM); in the experiment with Candida albicans [2] it was 5 µg/mL (≈ 16.3 µM); with Aspergillus flavus, 5 µg/mL (≈ 16.3 µM); with Cryptococcus neoformans [3], 5 µg/mL (≈ 16.3 µM); in the experiment on Fusarium oxysporum, 5 µg/mL (≈ 16.3 µM).

For `CCN1CCC(n2cc(-c3nnc(-c4cccc(Cl)c4)o3)nn2)CC1`, the MIC in the experiment on Aspergillus niger [1] came out at 50 µg/mL (≈ 139 µM); in the experiment with Candida albicans [2] it was 40 µg/mL (≈ 111 µM); in the experiment on Aspergillus flavus, 25 µg/mL (≈ 69.7 µM); in the experiment on Cryptococcus neoformans [3], 50 µg/mL (≈ 139 µM); in the experiment on Fusarium oxysporum, 35 µg/mL (≈ 97.5 µM).
